Assay [1] deals with Staphylococcus aureus. The assay is described as follows: Minimum inhibitory concentration against methicillin, ciprofloxacin, rifampin, imipenem-resistant Staphylococcus aureus UC12673; Range is 1-2 ug/mL. It is filed as functional. The essentials: (§1)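 MIC determined by standard broth microdilution following the NCCLS M7-A4 approved standard for dilution susceptibility testing of aerobically growing bacteria.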

Assay [2] relates to Escherichia coli. The assay is described as follows: Minimum inhibitory concentration against Escherichia coli UC6674. It is filed as functional. The gist of the method:
(§2)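 Broth microdilution MIC following the NCCLS M7-A4 approved standard for dilution susceptibility testing of aerobically growing bacteria. The method is taken as accurate to within one dilution.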

The test system of assay [3] is Streptococcus pneumoniae. Kind of assay: Minimum inhibitory concentration against penicillin-susceptible Streptococcus pneumoniae UC9912. To be noted: Streptococcus pneumoniae; read-out: MIC. The format is functional. The essentials:
as §2

Assay [4] deals with Haemophilus influenzae. The assay is described as follows: Minimum inhibitory concentration against ampicillin-reisitant Haemophilus influenzae UC30063. The format is functional. The gist of the method:
as §2

Assay [5] deals with Enterococcus faecalis. The assay is described as follows: Minimum inhibitory concentration against Enterococcus faecalis UC9217; Range is 1-2 ug/mL. It is filed as functional. The essentials: as §2
Assay [6] deals with Staphylococcus aureus. The assay is described as follows: Minimum inhibitory concentration against methicillin-susceptible Staphylococcus aureus UC9213; Range is 2-4 ug/mL. The format is functional. The essentials:
as §1

Assay [7] has as its system Staphylococcus epidermidis. Kind of assay: Minimum inhibitory concentration against methicillin-resistant Staphylococcus epidermidis UC12084.
Assay [8] has as its system Staphylococcus aureus. Kind of assay: Minimum inhibitory concentration against methicillin, ciprofloxacin, rifampin, imipenem-resistant Staphylococcus aureus UC12673; Range is 2-4 ug/mL. The format is functional. The gist of the method:
as §1

The subject of assay [9] is Enterococcus faecalis. Kind of assay: Minimum inhibitory concentration against Enterococcus faecalis UC9217. It is filed as functional. The gist of the method:
as §2

Assay [10] relates to Streptococcus pneumoniae. Kind of assay: Minimum inhibitory concentration against penicillin-susceptible Streptococcus pneumoniae UC9912; Range is 0.5-1 ug/mL. It is filed as functional. The gist of the method: as §2
Assay [11] has as its system Staphylococcus aureus. Kind of assay: Minimum inhibitory concentration against methicillin, ciprofloxacin, rifampin, imipenem-resistant Staphylococcus aureus UC12673. The format is functional. The essentials: as §1
Assay [12] deals with Staphylococcus aureus. Kind of assay: Minimum inhibitory concentration against methicillin-susceptible Staphylococcus aureus UC9213. The format is functional. The gist of the method:
as §1

For assay [13], the system named is Streptococcus pneumoniae. Kind of assay: Minimum inhibitory concentration against penicillin-susceptible Streptococcus pneumoniae UC9912; Range is 1-2 ug/mL. It is filed as functional. The gist of the method: as §2
Assay [14] has as its system Staphylococcus epidermidis. Kind of assay: Minimum inhibitory concentration against methicillin-resistant Staphylococcus epidermidis UC12084; Range is 1-2 ug/mL.
Assay [15] concerns Streptococcus pneumoniae. Kind of assay: Minimum inhibitory concentration against penicillin-susceptible Streptococcus pneumoniae UC9912; Range is from 0.5-1 ug/mL. The format is functional. The gist of the method: as §2
For assay [16], the system named is Enterococcus faecalis. The assay is described as follows: Minimum inhibitory concentration against Enterococcus faecalis UC9217; Range is from 2-4 ug/mL. The format is functional. The essentials: as §2
Assay [17] relates to Haemophilus influenzae. Kind of assay: Minimum inhibitory concentration against ampicillin-reisitant Haemophilus influenzae UC30063; Range is from 8-16 ug/mL. The format is functional. The essentials: as §2
Assay [18] relates to Staphylococcus epidermidis. Kind of assay: Minimum inhibitory concentration against methicillin-resistant Staphylococcus epidermidis UC12084; Range is from 1-2 ug/mL.
Assay [19] concerns Escherichia coli. Kind of assay: Minimum inhibitory concentration against Escherichia coli UC6674; Range is 16-32 ug/mL. The format is functional. The essentials:
as §2

Assay [20] has as its system Staphylococcus epidermidis. The assay is described as follows: Minimum inhibitory concentration against methicillin-resistant Staphylococcus epidermidis UC12084; Range is 0.5-1 ug/mL.
[21] abbreviates: Haemophilus influenzae, read-out: MIC.

Structures are written as SMILES. In brackets after ≈: the same amount, converted by molar mass. Where only a bound is given, the exact number is not on record here.

`CC(=O)NC[C@H]1CN(c2cc(F)c(N3C[C@@H]4[C@@H](O)[C@@H]4C3)c(F)c2)C(=O)O1`: the MIC was 2 µg/mL (≈ 5.44 µM) against Staphylococcus aureus [1]; above 64 µg/mL in the assay with Escherichia coli [2]; 1 µg/mL (≈ 2.72 µM) with Streptococcus pneumoniae [3]; 16 µg/mL (≈ 43.6 µM) in the assay with Haemophilus influenzae [4] (setting [21]); 2 µg/mL (≈ 5.44 µM) against Enterococcus faecalis [5]; 4 µg/mL (≈ 10.9 µM) against Staphylococcus aureus [6]. This compound also showed an MIC in assay [7] of 1 µg/mL (≈ 2.72 µM).

For the compound `CC(=O)NC[C@H]1CN(c2cc(F)c(N3C[C@@H]4[C@H](C3)[C@H]4NC=O)c(F)c2)C(=O)O1`, the MIC was 4 µg/mL (≈ 10.1 µM) in the assay on Staphylococcus aureus [8]; above 64 µg/mL against Escherichia coli [2]; 2 µg/mL (≈ 5.07 µM) in the assay with Enterococcus faecalis [9]; 32 µg/mL (≈ 81.1 µM) in the assay with Haemophilus influenzae [4] (setting [21]); 4 µg/mL (≈ 10.1 µM) in the assay on Staphylococcus aureus [6]; 1 µg/mL (≈ 2.54 µM) against Streptococcus pneumoniae [10]. The compound further returned an MIC in [7] of 1 µg/mL (≈ 2.54 µM).

`CCC(=O)NC[C@H]1CN(c2cc(F)c(N3C[C@@H]4[C@H](C3)[C@H]4C(=O)O)c(F)c2)C(=O)O1`: the MIC with Enterococcus faecalis [9] came out at 1 µg/mL (≈ 2.44 µM); against Staphylococcus aureus [11], 1 µg/mL (≈ 2.44 µM); against Staphylococcus aureus [12], 2 µg/mL (≈ 4.89 µM); in the assay on Streptococcus pneumoniae [13] it was 2 µg/mL (≈ 4.89 µM); in the assay on Haemophilus influenzae [4] (setting [21]), 8 µg/mL (≈ 19.5 µM); in assay [14], 2 µg/mL (≈ 4.89 µM).

With `CCC(=O)NC[C@H]1CN(c2cc(F)c(N3C[C@@H]4[C@@H](N)[C@@H]4C3)c(F)c2)C(=O)O1`, the MIC with Streptococcus pneumoniae [15] was 1 µg/mL (≈ 2.63 µM); against Staphylococcus aureus [11], 4 µg/mL (≈ 10.5 µM); in the assay on Enterococcus faecalis [16] it was 4 µg/mL (≈ 10.5 µM); with Staphylococcus aureus [12] it was 4 µg/mL (≈ 10.5 µM); in the assay with Haemophilus influenzae [17], 16 µg/mL (≈ 42.1 µM); in [18] it was 2 µg/mL (≈ 5.26 µM).

In the case of `CC(=O)NC[C@H]1CN(c2cc(F)c(N3C[C@@H]4[C@@H](N)[C@@H]4C3)c(F)c2)C(=O)O1` (stereo in doubt; 18b), the MIC with Staphylococcus aureus [8] amounted to 4 µg/mL (≈ 10.9 µM); with Escherichia coli [19], 32 µg/mL (≈ 87.3 µM); in the assay on Streptococcus pneumoniae [3] it was 0.5 µg/mL (≈ 1.36 µM); against Haemophilus influenzae [4], 8 µg/mL (≈ 21.8 µM); in the assay with Enterococcus faecalis [5], 2 µg/mL (≈ 5.46 µM); against Staphylococcus aureus [6], 4 µg/mL (≈ 10.9 µM). The same compound returned an MIC in assay [20] of 1 µg/mL (≈ 2.73 µM).

(Values after ChEMBL document CHEMBL1140345, “Conformational constraint in oxazolidinone antibacterials. Synthesis and structure-activity studies of (azabicyclo[3.1.0]hexylphenyl)oxazolidinones” (2005).)
